# According to ChEMBL document CHEMBL1124006, “Synthesis and cognition activating properties of some mono- and bicyclic lactam derivatives” (1988):
# Where “and” joins values, the source holds several entries; their conditions need not be identical. Equal values may be shown once.
# Tests used:
# [1] = test system: Rattus norvegicus; experiment: Effect of lactam derivative on retention in one-trial passive avoidance test in rats tested at equimolar doses to 100 mg/kg ip of piracetam; format: functional, organism-based; parameters: dose 100 mg/kg; settings: at 100 mg/kg
# How it was run: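 Male Sprague-Dawley rats, 250-300 g, 8 per group, dosed ip twice for 2 days, equimolar to 100 mg/kg piracetam. Trained to avoid dark compartment, 720 μA footshock for 15 s; retested 24 h later with grid off. Rats avoiding dark side 0.2-3 min counted as remembering; percent retention.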
# [2] = test system: Rattus norvegicus; experiment: Retention time was measured at equimolar doses to 100 mg/kg ip of piracetam; format: functional, organism-based; parameters: dose 100 mg/kg
# How it was run: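 Male Sprague-Dawley rats, 8 per group, ip twice for 2 days, equimolar to 100 mg/kg piracetam. Footshock 720 μA, 15 s; retest 24 h later. For remembering rats, retention time T = T' − T0, light-compartment time at retest minus time at acquisition; mean ± SD, t test.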
# [3] = test system: Rattus norvegicus; experiment: Effect of tested at dose of 100 mg/kg in the water- maze test after 15 minutes (day 4); format: functional
# How it was run: (§1)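 Male Sprague-Dawley rats, 250-300 g, 10 per group; day 1 selects rats unable to leave the water maze within 5 min. Drug dosed ip twice daily on days 2-4, equimolar to 100 mg/kg piracetam. On day 5, two doses 30 min apart, then transtemporal ECS (60 mA/0.2 s). Mazes run 15, 60, 240 min after shock. Errors (reversals plus wrong entrances) and exit time recorded; mean ± SD, t test.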
# [4] = test system: Rattus norvegicus; experiment: Effect of lactam derivatives tested at dose of 100 mg/kg in the water- maze test (day 2); format: functional; how it was run: as §1
# [5] = test system: Mus musculus; experiment: Motor coordination in rotarod test performed (total number of falls in 3 min) at the dose of 1000 mg/kg on mice; format: functional
# [6] = test system: Mus musculus; experiment: Maximal Electroshock seizure (% of animals without seizures) at the dose of 1000 mg/kg on mice; format: functional
# How it was run: (§2)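 Swiss mice of both sexes, 10 per dose, ip in 1% Tween 80. Maximal electroshock set to kill 50% of controls (60 mA, 0.4 s, 0.6 ms pulse width). Mice without seizures counted as protected; percent protected.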
# [7] = test system: Mus musculus; experiment: Exploratory activity in hole board at the dose of 1000 mg/kg lactam derivatives on mice; format: functional
# How it was run: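 Swiss mice of both sexes, 22 ± 2 g, 10 per dose, ip in 1% Tween 80. Hole board (Boissier and Simon); holes explored in 5 min counted by infrared device; mean ± SD.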
# [8] = test system: Mus musculus; experiment: Spontaneous motor activity in open field at the dose of 1000 mg/kg on mice; format: functional
# How it was run: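 Swiss mice, male and female, 22 ± 2 g, 10 per dose (5 each sex). Dosed ip in 1% Tween 80, doses up to 1000 mg/kg. Open field 15 min after injection; total movements in 5 min; mean ± SD, t test.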
# [9] = test system: Rattus norvegicus; experiment: Effect of tested at dose of 100 mg/kg in the water- maze test (day 3); format: functional; how it was run: as §1
# [10] = test system: Rattus norvegicus; experiment: Effect of tested at dose of 100 mg/kg in the water- maze test (day 2); format: functional; how it was run: as §1
# [11] = test system: Rattus norvegicus; experiment: Effect of tested at dose of 100 mg/kg in the water- maze test after 60 minutes (day 4); format: functional; how it was run: as §1
# [12] = test system: Rattus norvegicus; experiment: Effect of tested at dose of 100 mg/kg in the water- maze test (day 1); format: functional; how it was run: as §1
# [13] = test system: Rattus norvegicus; experiment: Effect of lactam derivatives tested at dose of 100 mg/kg in the water- maze test (day 1); format: functional; how it was run: as §1
# [14] = test system: Mus musculus; experiment: Traction test (times in seconds on the horizontal wire with forelegs) performed at the dose of 1000 mg/kg on mice; format: functional
# How it was run: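 Swiss mice of both sexes, 10 per dose, ip in 1% Tween 80. Boissier and Simon traction test; time spent hanging by forelegs on a horizontal wire, in seconds; mean ± SD.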
# [15] = test system: Rattus norvegicus; experiment: Effect of tested at dose ofv 100 mg/kg in the water- maze test (day 2); format: functional; how it was run: as §1
# [16] = test system: Rattus norvegicus; experiment: Effect of tested at dose of 100 mg/kg in the water- maze test after 30 minutes (day 4); format: functional
# [17] = test system: Mus musculus; experiment: Spontaneous motor activity in open field at the dose of 1000 mg/kg on mice (statistical significance test); format: functional
# How it was run: (§3)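 Open-field activity in male and female Swiss mice (22 ± 2 g, 10 per dose), compound given ip in 1% Tween 80 with vehicle-only controls. Tested 15 min after injection: total movements per animal in 5 min, mean ± SD; t test vs vehicle.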
# [18] = test system: Mus musculus; experiment: Exploratory activity in hole board at the dose of 1000 mg/kg on mice (statistical significance test); format: functional
# How it was run: (§4)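 Swiss inbred mice (male and female, 22 ± 2 g), 10 per dose (5 of each sex), given ip in 1% Tween 80; controls got vehicle only. Boissier–Simon hole board with infrared detection: total holes explored per animal in 5 min, mean ± SD. t test vs vehicle.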
# [19] = test system: Mus musculus; experiment: Traction test (times in seconds on the horizontal wire with forelegs) performed at the dose of 500 mg/kg on mice (statistical significance test); format: functional
# How it was run: (§5)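 Boissier–Simon traction test in Swiss mice (5 male plus 5 female per dose, 22 ± 2 g), dosed ip in 1% Tween 80, with vehicle controls. Read-out: time in seconds each mouse stays hanging by its forelegs on a horizontal wire, mean ± SD; t test vs vehicle.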
# [20] = test system: Mus musculus; experiment: Maximal Electroshock seizure (% of animals without seizures) at the dose of 500 mg/kg on mice; format: functional
# How it was run: (§6)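 Swiss mice (5 male, 5 female per dose, 22 ± 2 g) dosed ip in 1% Tween 80, with vehicle controls. Maximal electroshock set to kill 50% of controls: 60 mA, 0.4 s shock, 0.6 ms pulse width. Read-out: percent of animals without seizures.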
# [21] = test system: Mus musculus; experiment: Traction test (times in seconds on the horizontal wire with forelegs) performed at the dose of 1000 mg/kg on mice (statistical significance test); format: functional; how it was run: as §5
# [22] = test system: Mus musculus; experiment: Motor coordination in rotarod test performed (total number of falls in 3 min) at the dose of 500 mg/kg on mice; format: functional
# How it was run: (§7)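 Rota-rod motor coordination in Swiss mice (10 per dose, sexes mixed, 22 ± 2 g), dosed ip in 1% Tween 80 against vehicle controls. Falls counted per animal, mean ± SD; t test vs vehicle. The table footer gives 3 min and the method gives a 100 s observation period.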
# [23] = test system: Mus musculus; experiment: Spontaneous motor activity in open field at the dose of 500 mg/kg on mice; format: functional; how it was run: as §3
# [24] = test system: Mus musculus; experiment: Motor coordination in rotarod test performed (total number of falls in 3 min) at the dose of 1000 mg/kg on mice (statistical significance test); format: functional; how it was run: as §7
# [25] = test system: Mus musculus; experiment: Maximal Electroshock seizure (% of animals without seizures) at the dose of 500 mg/kg lactam derivatives on mice; format: functional; how it was run: as §6
# [26] = test system: Mus musculus; experiment: Traction test (times in seconds on the horizontal wire with forelegs) performed at the dose of 500 mg/kg lactam derivatives on mice; format: functional; how it was run: as §5
# [27] = test system: Mus musculus; experiment: Exploratory activity in hole board at the dose of 500 mg/kg lactum derivatives on mice; format: functional; how it was run: as §4
# [28] = test system: Mus musculus; experiment: Traction test (times in seconds on the horizontal wire with forelegs) performed at the dose of 1000 mg/kg lactam derivatives on mice; format: functional; how it was run: as §5
# [29] = test system: Mus musculus; experiment: Motor coordination in rotarod test performed (total number of falls in 3 min) at the dose of 500 mg/kg lactam derivatives on mice; format: functional; how it was run: as §7
# [30] = test system: Mus musculus; experiment: Maximal Electroshock seizure (% of animals without seizures) at the dose of 1000 mg/kg lactam derivatives on mice; format: functional; how it was run: as §2
# [31] = test system: Mus musculus; experiment: Motor coordination in rotarod test performed (total number of falls in 3 min) at the dose of 1000 mg/kg lactam derivatives on mice; format: functional; how it was run: as §7
structure (smiles),measurement,setting,value
CCOC(=O)C1CNC(=O)CC1C(=O)OCC (stereo in doubt; 4) [listing 1 of 2 here],Retention,[1],100%
same,Retention time,[2],44.2 s
NC(=O)CN1CCCC1=O [PIRACETAM],No. of errors,[3],3.2
same,Speed of performance,[3],251
same,No. of errors,[4],7.2 and 8.1
same,Activity,[5],1.7
same,Activity,[6],0%
same,Activity,[7],19.6
same,Activity,[8],3764.3
same,Retention,[1],100%
same,No. of errors,[9],3.5 and 5
same,Speed of performance,[9],249 and 250.1
same,Speed of performance,[10],291.5
same,No. of errors,[11],3.6
same,Speed of performance,[11],197.6
same,No. of errors,[12],7.6 and 9.1
same,Speed of performance,[13],272.2 and 265
same,Activity,[14],79.9
same,Speed of performance,[15],282.7
same,No. of errors,[16],2.1
same,Speed of performance,[16],235.7
same,Retention time,[2],43.2 s
CCOC(=O)C1CNC(=O)CC1C(=O)OCC (stereo in doubt; 5) [listing 1 of 2 here],Retention,[1],100%
same,Retention time,[2],47.2 s
CCOC(=O)C1CNC(=O)CC1C(=O)OCC (stereo in doubt; 5) [listing 2 of 2 here],Activity,[6],40%
same,Activity,[17],782
same,Activity,[18],8.9%
same,Activity,[19],65.1
same,Activity,[20],0%
same,Activity,[21],<7
same,Activity,[22],0.8
same,Activity,[23],3025.2
same,Activity,[24],16.4
CCOC(=O)C1CNC(=O)CC1C(=O)OCC (stereo in doubt; 4) [listing 2 of 2 here],Activity,[7],20
same,Activity,[8],2522
same,Activity,[25],0%
same,Activity,[26],75.8
same,Activity,[27],20.4
same,Activity,[28],112.8
same,Activity,[29],1
same,Activity,[30],0%
same,Activity,[23],3410.5
same,Activity,[31],3.3
